Compound activity from PubChem.
M4 antag: CHRM4 antagonism in calcium assay. inhibition, % at 3 µM. AID 624125. 360,000 tested, 0.73% active. P08173. CHO-hM4 cells, ACh EC80, Fluo-8 calcium fluorescence;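 active = inhibition above its plate's cutoff, the mean inhibition of sample wells plus 3 SD, cut at about 27% in these data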;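 note: 0% = acetylcholine EC80 with DMSO and 100% = DMSO without agonist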
Target sequence (P08173 whole entry, looked up): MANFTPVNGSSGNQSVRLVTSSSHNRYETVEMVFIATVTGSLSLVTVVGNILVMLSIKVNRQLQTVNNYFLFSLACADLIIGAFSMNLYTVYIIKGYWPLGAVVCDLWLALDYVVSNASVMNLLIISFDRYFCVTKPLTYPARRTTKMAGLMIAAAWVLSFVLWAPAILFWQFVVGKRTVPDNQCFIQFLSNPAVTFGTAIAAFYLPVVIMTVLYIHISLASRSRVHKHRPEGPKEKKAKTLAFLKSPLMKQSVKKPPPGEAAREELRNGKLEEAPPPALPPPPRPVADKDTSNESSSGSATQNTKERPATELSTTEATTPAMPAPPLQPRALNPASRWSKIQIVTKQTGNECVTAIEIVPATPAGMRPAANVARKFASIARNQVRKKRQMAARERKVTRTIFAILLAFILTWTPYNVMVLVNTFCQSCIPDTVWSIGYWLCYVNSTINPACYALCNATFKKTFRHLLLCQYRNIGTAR
CHRM4 agonist: agonists of human muscarinic M4 receptor (CHRM4); P08173; CHO-K1 hM4/Gqi5, Fluo-8 calcium fluorescence; vehicle 0%, full acetylcholine response 100%; activation, % at 3 µM; 360,000 tested, 0.14% active; AID 624127;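 active = activation above the run mean over all test wells plus 3 SD, cut at about 32% in these data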;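 note: peak over basal fluorescence ratio per well then scaled between controls; 0% = DMSO wells and 100% = acetylcholine at EC100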
CHRM5 agonist: CHRM5 agonism in calcium assay | 360,000 tested, 0.19% active | CHO-K1 hM5 cells, Fluo-8 calcium fluorescence; 0% DMSO wells, 100% maximal acetylcholine response | activation, % at 3 µM;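 active = activation above the run's mean over test compounds plus 3 SD, cut at about 23% in these data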;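 note: signal is peak over basal fluorescence ratio across the kinetic read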
CHRM5 PAM: positive allosteric modulators of human muscarinic M5 receptor; P08912; CHO-K1 hM5, Fluo-8 calcium, ACh EC20 PAM; 0% = ACh EC20, 100% = ACh EC100; activation, % at 3 µM; 360,000 tested, 0.3% active; AID 624038;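 active = activation above the run cutoff, the mean activation of all test compounds plus 3 SD, cut at about 18% in these data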
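System: CHO-K1 cell line with stable human muscarinic M5 receptor expression | Also added: EC20 acetylcholine as agonist stimulus | Compound: One concentration, 3 µM final (nominal) | Timing: Fluo-8 loading 80 min at 37 °C plus 30 min room temperature | Measured by: Fluo-8 calcium dye fluorescence, kinetic read | Read-out basis: % activation, ACh-normalized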
M5 antag: CHRM5 antagonism in calcium assay. P08912. CHO-hM5 cells, Fluo-8 calcium fluorescence, ACh EC80. inhibition, % at 3 µM. 360,000 tested, 0.59% active. AID 624040;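 active = inhibition above a per-plate cutoff, the mean of that plate's test compounds plus 3 SD, cut at about 27% in these data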;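 note: 0% = acetylcholine EC80 with DMSO and 100% = DMSO without agonist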
CHRM4 PAM: positive allosteric modulators of human muscarinic M4 receptor | P08173 | CHO-K1 hM4/Gqi5, Fluo-8 calcium fluorescence, ACh EC20; 0% = ACh EC20, 100% = maximal ACh | activation, % at 3 µM | 360,000 tested, 0.4% active;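 active = activation above its plate's cutoff, the mean activation of sample wells plus 3 SD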
* hit, by the source's call. Most compounds without a hit are left out; they make up all but 1.8% or so of the library.

SMILES	M4 antag	CHRM4 agonist	CHRM5 agonist	CHRM5 PAM	M5 antag	CHRM4 PAM
NCC(c1ccc(Cl)cc1Cl)c1c[nH]c2ccccc12 (stereo not given)	17	35*	11	-2	8	-11
O=[N+]([O-])c1ccccc1CN1CCN(S(=O)(=O)Cc2ccccc2)CC1	0	2	-2	2	5	15
O=C1CC(c2ccccc2)Sc2ccccc2N1 (stereo not given)	2	0	0	7	-6	-2
COc1ccc(C(=O)/C=C/C(=O)N(CC(=O)NC2CCCCC2)CC2CCCO2)c(O)c1 (stereo not given)	29*	6	17	7	14	-8
CN1\C(=C/C=C/C=C/C=[N+](C)C)C(C)(C)c2ccccc21	21	8	38*	-9	9	-14
COc1ccc(Nc2nc(-c3ccc4c(c3)NC(=O)CO4)cs2)cc1	-4	1	-2	12	-15	22*
CSc1cccc(NC(=O)COC(=O)c2ccccn2)c1	-1	1	-3	-3	4	0
O=C(CN1CCOCC1)NCCc1ccccc1	24	7	0	0	0	24*
O=C(NNc1ccccc1[N+](=O)[O-])Nc1ccc(Cl)c(Cl)c1	15	15	12	-18	29*	-8
COc1cc2nc(CN3CCN(S(=O)(=O)c4cc(C)ccc4C)CC3)[nH]c(=O)c2cc1OC	-23	2	-1	2	6	2
COc1ccc2nc(C)cc(Nc3ccc(C)cc3)c2c1	-1	1	-3	-4	5	-5
Cc1cccc(C)c1NC(=O)C1CCCN(CCCc2ccccc2)C1 (stereo not given)	83*	2	-11	-34	22	-25
CN1CCC(=O)N(CCOc2ccccc2)CC1	-15	1	2	20*	-15	21
O=C(NCc1cccnc1)C1C2C=CC(C2)C1C(=O)Nc1cccc(C(F)(F)F)c1 (stereo not given)	4	0	-1	-4	11	-4
O=C(NC1CCCN(c2ccc(C(F)(F)F)cn2)C1)c1ccnc(Cl)c1 (stereo not given)	5	4	-2	3	-4	20*
COc1ccc(C2=NNC(=O)CC2)cc1	-5	1	3	24*	-10	0
N#C/C(=N\Nc1ccc(S(=O)(=O)N2CCCCC2)cc1)C(N)=S	1	7	7	-4	3	-2
O=C(O)/C=C/c1cn(-c2ccccc2)nc1-c1cccc([N+](=O)[O-])c1	-3	0	-1	1	-1	3
O=C(CCCN1CCOCC1)c1ccc2c(c1)OCCO2	-4	2	0	-2	8	5
CC(C)C[C@@H](CNCC(=O)[C@H](C)NC(=O)c1[nH]cnc1C(=O)N[C@@H](C)CN)NC(=O)c1nc[nH]c1C(=O)N[C@@H](CC(=O)O)C(=O)O	4	0	1	1	-4	-3
Cc1sc[n+](CC(=O)c2ccc(Br)cc2)c1C	3	0	-6	-6	15	-4
O=C(CNC(=O)c1ccc(Cl)cc1Cl)OCCCn1c(=O)[nH]c2ccccc21	5	3	0	-1	6	0
COc1ccc(-c2noc(CCC(=O)NCC3CCCO3)n2)cc1OC (stereo not given)	27*	0	-4	-4	16	-6
CSc1nnc(-c2cccc(C)c2)n1N	3	1	0	7	-1	32*
Cc1cnc(CN(C)C(=O)c2ccc3oc(Cc4ccc(Cl)cc4)nc3c2)[nH]1	14	3	-8	1	4	-12
CC(C)(C)C1CCC(CN2C(Nc3ccccc3)=NC[C@@H]2Cc2ccccc2)CC1 (stereo not given in full)	50*	23	-1	-20	28*	-14
CC(C)(C)OC(=O)NCc1ccc(CNC(=O)c2nc[nH]c2C(=O)NCc2ccc(CNC(=O)OC(C)(C)C)cc2)cc1	2	8	5	-10	1	-4
